KCNK9 block: KCNK9 potassium channel inhibitors, primary screen, HEK293 cells, thallium flux | FluxOR thallium flux fluorescence; hits give low values | actives 1.2% (n = 310,000) | B-score at 10 µM | Potassium channel subfamily K member 9 (Homo sapiens), Q9NPC2;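 active = ratio B-score over 3 SD below the library mean, with starting fluorescence within 5 SD of its mean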;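 note: negative B-score means less thallium flux so channel inhibition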
Target sequence (Q9NPC2 whole entry, looked up): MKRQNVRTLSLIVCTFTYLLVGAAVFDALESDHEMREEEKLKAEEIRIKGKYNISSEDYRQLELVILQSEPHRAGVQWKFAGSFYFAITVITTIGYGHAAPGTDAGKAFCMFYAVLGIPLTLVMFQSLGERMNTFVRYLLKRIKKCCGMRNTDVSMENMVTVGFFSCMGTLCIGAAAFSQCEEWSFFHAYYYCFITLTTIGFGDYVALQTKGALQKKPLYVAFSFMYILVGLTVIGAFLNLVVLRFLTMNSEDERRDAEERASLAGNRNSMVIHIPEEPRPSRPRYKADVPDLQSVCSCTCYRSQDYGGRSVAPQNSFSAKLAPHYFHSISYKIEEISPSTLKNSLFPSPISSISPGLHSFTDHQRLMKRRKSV
hERG rescue: hERG rescue from dofetilide block, primary screen, cell-based, CHO-hERG, FluxOR thallium flux, dofetilide IC70 | Voltage-gated inwardly rectifying potassium channel KCNH2 (Homo sapiens), Q12809 | activation (rescue from dofetilide block), less the hit threshold, % at 10 µM | dofetilide IC70 present | actives 0.51% (n = 310,000);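 active = activation above the mean of controls blocked by dofetilide plus 5 SD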;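 note: thallium influx through hERG after potassium depolarization seen as dye fluorescence rise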
KCNQ1 pot: potentiators or activators of KCNQ1 channel, primary screen, cell-based, thallium flux, high-throughput | Potassium voltage-gated channel subfamily KQT member 1 (Homo sapiens), P51787 | CHO-K1 KCNQ1, thallium flux FluxOR fluorescence; hits give high values | B-score at 10 µM | actives 0.35% (n = 310,000) | AID 2648, 2010;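 active = fluorescence ratio B-score, a plate-corrected score, at least three library SD, with initial intensity B-score within 5 SD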
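Assay system: CHO-K1 cells stably expressing KCNQ1. Medium: assay buffer for compound exposure, DMSO matched across wells. Timing: 37 °C overnight plating, 90-min dark dye load, 20-min compound pretreatment. Signal: kinetic FluxOR fluorescence, 10 s baseline plus 110 s post-stimulus.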
KCNQ1 block: inhibitors of human KCNQ1 channel, primary screen, cell-based, thallium flux, high-throughput; Potassium voltage-gated channel subfamily KQT member 1 (Homo sapiens), P51787; CHO-K1 KCNQ1, FluxOR thallium flux fluorescence; hits give high values; B-score at 10 µM; actives 1.3% (n = 310,000);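 active = compounds whose thallium flux B-score, printed positive for inhibition, exceeds three library SD while starting fluorescence stays within three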;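 note: channel opened by potassium depolarization with thallium stimulus after 20 min compound exposure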
KCNK3 inh: human KCNK3 channel inhibitors, primary screen, CHO cells, FluxOR thallium flux, B-score; Potassium channel subfamily K member 3 (Homo sapiens), O14649; FluxOR fluorescence; hits give low values; B-score at 10 µM; actives 0.84% (n = 340,000);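 active = B-score under library mean minus 4 SD, starting fluorescence ratio at most library mean plus 5 SD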;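 note: more negative B-score means stronger inhibition of thallium flux through KCNK3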
Target sequence (O14649 whole entry, looked up): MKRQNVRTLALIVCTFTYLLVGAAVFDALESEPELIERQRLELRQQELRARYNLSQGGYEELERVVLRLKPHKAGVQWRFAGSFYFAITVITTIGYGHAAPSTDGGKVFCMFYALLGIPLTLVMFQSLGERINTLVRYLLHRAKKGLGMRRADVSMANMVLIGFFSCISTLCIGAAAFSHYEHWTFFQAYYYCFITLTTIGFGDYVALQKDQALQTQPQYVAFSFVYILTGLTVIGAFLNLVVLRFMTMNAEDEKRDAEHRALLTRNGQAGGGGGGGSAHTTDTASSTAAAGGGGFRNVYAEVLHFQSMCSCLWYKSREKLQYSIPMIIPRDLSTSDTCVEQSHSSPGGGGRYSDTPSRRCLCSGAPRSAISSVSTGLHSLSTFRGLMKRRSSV
KCC2 mod: KCC2 cotransporter modulators, thallium flux, primary screen, cell-based, HEK293 KCC2, FluoZin-2 fluorescence, MLSMR | Solute carrier family 12 member 5 (Homo sapiens), Q9H2X9 | KCC2 cells, thallium flux FluoZin-2 fluorescence | B-score of Tl+ flux slope (higher = more flux/activation; lower = inhibition) at 10 µM | actives 2.2% (n = 190,000) | AID 1456, 2008;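 active = thallium flux slope and its plate-corrected score both differing from the plate sample mean at a set confidence after two filtering rounds, in either direction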;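 note: slope of fluorescence scaled to starting intensity during 10 to 20 s after thallium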
KCC2 secondary: KCC2 modulators in sodium-free buffer, confirmation, cell-based, HEK293 KCC2, thallium flux, secondary assay; normalised thallium flux (F/F0 slope) at 10 µM; FluoZin2 fluorescence; hits give high values; shares compounds with KCC2 mod; actives 15% (n = 3,700);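 active = thallium flux slope above the same plate's solvent-only control mean plus 3 SD; inconclusive = the two replicate wells disagree; inactive = no significant difference from solvent-only control wells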
KCC2 bumet counter: thallium flux persisting under bumetanide in KCC2 cells, confirmation, counter-screen for KCC2 modulator project, cell-based, HEK293 KCC2, FluoZin2, secondary assay 3 | actives 49% (n = 3,700) | HEK293-KCC2 + bumetanide/ouabain; hits give high values | normalized thallium flux at 10 µM | shares compounds with KCC2 mod;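 active = thallium entry rate above the same plate's blocked-transporter control wells by more than 3 SD; inconclusive = the two repeat wells disagree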;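 note: raw slope of fluorescence over initial fluorescence between 10 and 20 s after thallium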
KCC2 sec2: KCC2 modulators without ouabain present, confirmation, cell-based, HEK293 KCC2, thallium flux, FluoZin2, secondary assay 2; shares compounds with KCC2 mod; actives 23% (n = 3,700); thallium flux FluoZin2 fluorescence; actives lie on both sides; F/F0 rise rate, 10–20 s post-thallium; normalized thallium flux at 10 µM; AID 1715, 2009;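 active = thallium flux slope more than 3 SD above or below the plate's solvent-only control mean, mostly below; inconclusive = the two repeat wells disagreed; inactive = no significant shift from solvent-only controls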;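 note: raw slope with 0.1% DMSO as baseline and bumetanide as block control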
HEK counter1: thallium flux modulation in parental HEK cells, confirmation, counter-screen for KCC2 modulator project, cell-based, counterscreen 1; shares compounds with KCC2 mod; HEK293 parental cells, thallium flux FluoZin2, ouabain; baseline-ratio fluorescence slope, 10–20 s after thallium; thallium flux rate (normalised fluorescence) at 10 µM; actives 46% (n = 3,700);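 active = thallium flux rate significantly above the same plate's solvent-only control wells, beyond their mean plus 3 SD; inconclusive = the two replicate wells gave conflicting results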
KCC2 retest ouab: KCC2 inhibitors and activators, ouabain retest, confirmation, HEK-KCC2 cells | HEK293-KCC2, thallium flux FluoZin2 fluorescence; bidirectional: low = inhibitor, high = activator | AID 1717, 2009 | shares compounds with KCC2 mod | actives 48% (n = 3,700) | raw Tl+ flux slope (below DMSO = inhibition, above = activation) at 10 µM;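 active = thallium flux slope beyond 3 SD from same-plate DMSO control mean in most replicates, usually higher, sometimes lower; inconclusive = repeat tests gave conflicting results; inactive = no significant difference from controls in most replicates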;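 note: slope of initial-normalized fluorescence between seconds 10 and 20 after thallium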
HEK293 Tl flux2: native HEK Tl+ uptake effects, second counter-screen – HEK cells, counterscreen 2, counter-screen for KCC2 modulator project, confirmation; HEK293 parental, thallium flux FluoZin-2 fluorescence slope; thallium flux slope at 10 µM; AID 1718, 2009; actives 33% (n = 3,700); shares compounds with KCC2 mod;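 active = thallium flux slope above the same plate's solvent-control mean plus 3 SD in both duplicate wells; inconclusive = duplicate wells that disagreed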;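 note: run without ouabain in cells lacking the KCC2 cotransporter; slope of fluorescence scaled to its starting value between 10 and 20 s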
* marks the source's active call; other numbers are inactive results; i = inactive; ? = inconclusive; . = not tested or not shown. A selection: hits, their analogues and other compounds. The true share with any hit is near 4.1%.

SMILES | KCNK9 block | hERG rescue | KCNQ1 pot | KCNQ1 block | KCNK3 inh | KCC2 mod | KCC2 secondary | KCC2 bumet counter | KCC2 sec2 | HEK counter1 | KCC2 retest ouab | HEK293 Tl flux2
O=C(COc1cccc2cccnc12)N/N=C/c1ccc(O)cc1 | i | -8 | i | i | i | -0.94 | . | . | . | . | . | .
CC[C@H](CO)Nc1nc(Nc2cccc(Cl)c2)c2ncn(C(C)C)c2n1 | i | -11 | i | i | i | -2.6* | 0.017 | 0.0047 | ? | 0.0071 | 0.015 | 0.01
O=C(NC(=S)Nc1ccc(N2CCN(C(=O)c3ccccc3)CC2)cc1)c1cccs1 | i | -17 | i | i | i | 3.4* | 0.01 | 0.0097* | 0.033 | 0.01* | 0.02 | 0.012
NNC(=O)C(=O)/C=C1\NC2(CCCC2)Cc2ccccc21 | i | -8 | i | i | i | -0.99 | . | . | . | . | . | .
CC1Cc2ccccc2N1C(=O)c1ccc(N2CCCC2)c([N+](=O)[O-])c1 (stereo not given) | i | -10 | i | i | i | -6.5* | 0.0068 | 0.0047 | 0.02* | 0.0071 | 0.013* | 0.01
CCOCCCn1c(=S)[nH]c2ncccc2c1=O | i | -13 | i | i | i | 5.3* | 0.0064 | 0.017* | 0.037 | 0.018* | ? | 0.021*
CCCCCCN1N=C(C)C(C(=O)c2ccc(Cl)cc2)C1=O (stereo not given) | i | -13 | i | i | i | 5* | 0.013* | 0.025* | 0.033 | 0.014* | 0.032* | ?
Cc1cc2n(n1)C(c1ccc3c(c1)OCO3)Nc1ccccc1-2 (stereo not given) | i | -17 | i | i | i | 1.2 | . | . | . | . | . | .
O=C(O)CC1(CC(=O)Nc2nccs2)CCCCC1 | . | . | . | . | i | . | . | . | . | . | . | .
COc1cc2c(cc1OC)CN(C(=O)c1cc(C3CC3)nn1-c1ccccc1)CC2 | . | . | . | . | i | . | . | . | . | . | . | .
CC1CCN(C(=O)CSc2ccc(-c3ccccc3)nn2)CC1 | i | -7 | i | i | i | -3.2* | ? | 0.0067 | 0.031 | 0.0075 | 0.016* | 0.011
CC(=O)c1ccc(NC(=O)c2ccn(C(=O)OCC(C)C)n2)cc1 | i | -3 | i | i | i | 0.073 | . | . | . | . | . | .
CCCCN1Cc2c(nc3cc(-c4ccco4)[nH]n3c2=O)C1=O | i | -5 | i | i | i | . | . | . | . | . | . | .
Cc1cc(/C=C2/C(=N)N3C(=NC2=O)SN=C3S(C)(=O)=O)c(C)n1-c1ccccc1F | i | -17 | i | i | i | -3.3 | . | . | . | . | . | .
COc1ccc(N2CCN(c3oc(-c4ccco4)nc3C#N)CC2)cc1 | i | -12 | i | i | i | . | . | . | . | . | . | .
CCCCC(=O)N1C/C=C\C(c2ccc(OC)cc2)N(Cc2ccc(F)cc2)C(=O)C1 (stereo not given) | i | -7 | i | i | i | -2.8* | 0.0088 | 0.005 | 0.033 | 0.0076 | 0.019 | 0.011
O=C(/C=C/c1ccc(F)cc1)NC(=S)N1CCN(c2ccccn2)CC1 | i | -9 | i | i | i | 21* | 0.0076 | 0.019* | 0.031 | 0.013* | ? | 0.013*
COc1ccc(NC(=O)NCCCN2CCCCC2C)cc1 (stereo not given) | i | -6 | i | i | i | . | 0.0049 | 0.005 | 0.029 | 0.007 | 0.019 | 0.011
O=P(CCN1CCCCC1)(c1ccccc1)c1ccccc1 | i | -8 | i | i | i | -17* | 0.0066 | 0.005 | 0.028 | 0.0078 | 0.018 | 0.012
CCc1nnc(NC(=O)C2Cc3ccccc3CN2S(=O)(=O)CC)s1 (stereo not given) | i | -9 | i | i | i | 0.035 | . | . | . | . | . | .
COc1ccc2[nH]c(=O)c(CN(Cc3cccnc3)C(=S)NCC3CCCO3)cc2c1 (stereo not given) | i | -14 | i | i | i | -0.68 | . | . | . | . | . | .
Cc1cccc(Nc2nnc(SCC(=O)c3ccc(Br)s3)s2)c1C | i | -9 | i | i | i | -4.3* | ? | ? | 0.027* | 0.0075 | 0.011* | 0.011
COc1cc(-c2nnc(CSc3nnc(Nc4ccc(C(C)C)cc4)s3)o2)cc(OC)c1OC | i | -15 | i | i | i | -4* | 0.0067 | 0.0049 | 0.025* | 0.0077 | 0.016* | 0.011
COc1ccc(C(=O)NC(=S)N2CCCCC2)cc1[N+](=O)[O-] | i | -7 | i | i | i | 6.8* | 0.012 | 0.021* | 0.035 | 0.012* | 0.026 | ?
CNC(=O)c1ccc(NC(=O)Nc2ccccc2)cc1 | i | -5 | i | i | i | . | . | . | . | . | . | .
CCc1ccc(Nc2nnc(SCC(=O)NCCN3C(=O)CSC3=O)s2)cc1 | i | -8 | i | i | i | -3.7* | 0.007 | 0.0053 | 0.03 | 0.0067 | ? | 0.0094
COCc1c(C(=O)N2CCN(CCOc3ccccc3)CC2)oc2ccccc12 | . | . | . | . | i | . | . | . | . | . | . | .

Source: PubChem (several laboratories)
